Activity and Time data for 7 compounds are collected here from ChEMBL document CHEMBL3272191, “Aporphines. 14 Dopaminergic and antinociceptive activity of aporphine derivatives. Synthesis of 10-hydroxyaporphines and 10-hydroxy-N-n-propylnoraporphine” (1976).

Assay [1] has as its system Mus musculus. The assay can be described thus: Antinociceptive activity in albino CD-1 mouse at 0.1 to 10 mg/kg, ip after 60 mins by tail-flick method. It is filed as functional, organism-based. The gist of the method: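 Male albino CD-1 mice (18–24 g) were used in groups of ten. Compounds were suspended in 0.5% methylcellulose and given ip. Light was focused on the ventral tail and set for a 2–4 s baseline flick; mice outside that range were excluded. The control was the mean of two readings 30 min apart. Latencies were read every 30 min for 2 h, with a 10 s cutoff. Read-out was %MPE = [(Tr − Tc)/(10 − Tc)] × 100, taken at time of peak effect.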

Assay [2] relates to Mus musculus. The assay can be described thus: Antinociceptive activity in naloxone hydrochloride-pretreated albino CD-1 mouse at 0.1 to 10 mg/kg, ip after 60 mins by tail-flick method. In kind it is functional, organism-based.
The subject of assay [3] is Rattus norvegicus. Description: Central dopaminergic activity in 6-OH-DA-lesioned specific pathogen-free Sprague-Dawley rat assessed as induction of rotational behavior measured as total time at 0.01 mg/kg, ip. It is filed as functional. As to conditions: route intraperitoneal. The gist of the method:
(§1)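 Drugs were given ip, mostly to one group of four rats, with an extra group of four in some runs. Doses were 3 days or more apart over several months. Read-outs were total turning time (min), peak activity, overall mean activity and total activity, given as means ± SEM.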

The subject of assay [4] is Rattus norvegicus. Description: Central dopaminergic activity in 6-OH-DA-lesioned specific pathogen-free Sprague-Dawley rat assessed as induction of rotational behavior measured as total time at 0.05 mg/kg, ip. It is filed as functional. As to conditions: route intraperitoneal. The gist of the method:
as §1

Assay [5] deals with Rattus norvegicus. The assay can be described thus: Central dopaminergic activity in 6-OH-DA-lesioned specific pathogen-free Sprague-Dawley rat assessed as induction of rotational behavior measured as total time at 1 mg/kg, ip. It is filed as functional. As to conditions: route intraperitoneal. The gist of the method:
as §1

Assay [6] concerns Rattus norvegicus. Description: Central dopaminergic activity in 6-OH-DA-lesioned specific pathogen-free Sprague-Dawley rat assessed as induction of rotational behavior measured as total time at 0.25 mg/kg, ip. In kind it is functional. To be noted: route intraperitoneal. The gist of the method:
as §1

In assay [7] the test system is Rattus norvegicus. The assay can be described thus: Central dopaminergic activity in 6-OH-DA-lesioned specific pathogen-free Sprague-Dawley rat assessed as induction of rotational behavior measured as total time at 0.1 mg/kg, ip. In kind it is functional. To be noted: route intraperitoneal. The gist of the method: as §1
Assay [8] concerns Rattus norvegicus. The assay can be described thus: Central dopaminergic activity in 6-OH-DA-lesioned ip dosed specific pathogen-free Sprague-Dawley rat assessed as induction of rotational behavior. In kind it is functional, organism-based. The gist of the method:
as §1

For assay [9], the system named is Rattus norvegicus. Description: Central dopaminergic activity in 6-OH-DA-lesioned specific pathogen-free Sprague-Dawley rat assessed as induction of rotational behavior measured as total time at 0.5 mg/kg, ip. As to conditions: route intraperitoneal. In kind it is functional. The gist of the method: as §1
Assay [10] deals with Rattus norvegicus. Description: Central dopaminergic activity in 6-OH-DA-lesioned specific pathogen-free Sprague-Dawley rat assessed as induction of rotational behavior measured as total time at 2.5 mg/kg, ip. It is filed as functional. To be noted: route intraperitoneal. The gist of the method: as §1
Assay [11] concerns Mus musculus. The assay can be described thus: Antinociceptive activity in naloxone hydrochloride-pretreated albino CD-1 mouse at 0.1 to 10 mg/kg, ip after 10 mins by tail-flick method. In kind it is functional, organism-based. A general note: Hot-plate and tail-flick tests time the reaction to a heat stimulus.
The subject of assay [12] is Rattus norvegicus. The assay can be described thus: Central dopaminergic activity in 6-OH-DA-lesioned specific pathogen-free Sprague-Dawley rat assessed as induction of rotational behavior measured as total time at 0.025 mg/kg, ip. In kind it is functional. As to conditions: route intraperitoneal. The gist of the method:
as §1

Assay [13] relates to Rattus norvegicus. The assay can be described thus: Central dopaminergic activity in 6-OH-DA-lesioned specific pathogen-free Sprague-Dawley rat assessed as induction of rotational behavior measured as total time at 0.005 mg/kg, ip. It is filed as functional. As to conditions: route intraperitoneal. The gist of the method: as §1
The test system of assay [14] is Mus musculus. The assay can be described thus: Antinociceptive activity in albino CD-1 mouse at 0.1 to 10 mg/kg, ip after 10 mins by tail-flick method. It is filed as functional, organism-based.
The test system of assay [15] is Rattus norvegicus. Description: Central dopaminergic activity in 6-OH-DA-lesioned specific pathogen-free Sprague-Dawley rat assessed as induction of rotational behavior measured as total time at 5 mg/kg, ip. In kind it is functional. To be noted: route intraperitoneal. The gist of the method: as §1
In assay [16] the test system is Rattus norvegicus. The assay can be described thus: Central dopaminergic activity in 6-OH-DA-lesioned specific pathogen-free Sprague-Dawley rat assessed as induction of rotational behavior measured as total time at 15 mg/kg, ip. In kind it is functional. To be noted: route intraperitoneal. The gist of the method:
(§2)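 Rotational behavior in unilaterally 6-OHDA-lesioned rats, ascending DA pathway. Drug given ip, mostly to one group of four rats, plus a second group of four for some doses. Injections at least 3 days apart over several months. Reported as mean total turning time (min), peak, overall and total activity, means ± SEM.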

For assay [17], the system named is Rattus norvegicus. The assay can be described thus: Central dopaminergic activity in 6-OH-DA-lesioned specific pathogen-free Sprague-Dawley rat assessed as induction of rotational behavior measured as total time at 25 mg/kg, ip. It is filed as functional. As to conditions: route intraperitoneal. The gist of the method:
as §2

In assay [18] the test system is Mus musculus. The assay can be described thus: Antinociceptive activity in albino CD-1 mouse at 1 to 10 mg/kg, ip up to 2 hrs by tail-flick method. It is filed as functional, organism-based. The gist of the method:
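Male albino CD-1 mice (18–24 g), ten per group, dosed ip as suspension in 0.5% methylcellulose. Radiant light on ventral tail, adjusted for baseline 2–4 sec; animals outside excluded. Two control latencies 30 min apart averaged; post-dose latencies every 30 min over 2 hr, 10-sec cutoff. %MPE = [(Tr − Tc)/(10 − Tc)] × 100, read at peak-effect time.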

In assay [19] the test system is Rattus norvegicus. The assay can be described thus: Central dopaminergic activity in 6-OH-DA-lesioned specific pathogen-free Sprague-Dawley rat assessed as induction of rotational behavior measured as total time at 2 mg/kg, ip. It is filed as functional. To be noted: route intraperitoneal. The gist of the method: as §1

Each structure is given as a SMILES string. The source made the active and inactive calls.

Turning to `CN1CC[C@]23c4c5ccc(O)c4O[C@H]2[C@@H](O)C=C[C@H]3[C@H]1C5`, in the assay on Mus musculus [1], the outcome was Active. In the assay with Mus musculus [2], the result was inactive.

Take `CCCN1CCc2cccc3c2C1Cc1cccc(O)c1-3` (racemic): the Time was found to be 0 min in the assay on Rattus norvegicus [3]; 195 min in the assay with Rattus norvegicus [4]; 725 min in the assay with Rattus norvegicus [5]; 580 min in the assay with Rattus norvegicus [6]; 200 min with Rattus norvegicus [7]. In addition, the result in the assay with Rattus norvegicus [8] was Active.

As to `CCCN1CCc2cccc3c2C1Cc1ccc(O)cc1-3` (racemic), the Time with Rattus norvegicus [9] is given as 105 min; in the assay with Rattus norvegicus [5], 177 min; in the assay with Rattus norvegicus [6], 0 min; in the assay with Rattus norvegicus [10], 174 min. The outcome in the assay with Rattus norvegicus [8], in the assay on Mus musculus [1] and in the assay on Mus musculus [2] was Active.

As for `CCCN1CCc2cccc3c2[C@H]1Cc1ccc(O)c(O)c1-3` (racemic) [R-N-PROPYLNORAPOMORPHINE], the outcome in the assay on Mus musculus [11], in the assay on Rattus norvegicus [8] and with Mus musculus [14] was Active. The Time in the assay with Rattus norvegicus [3] is recorded as 200 min; in the assay with Rattus norvegicus [12], 185 min; in the assay with Rattus norvegicus [4], 305 min; in the assay on Rattus norvegicus [7], 360 min; with Rattus norvegicus [13], 205 min.

Turning to `N[C@@H](Cc1ccc(O)c(O)c1)C(=O)O` [LEVODOPA], the Time in the assay on Rattus norvegicus [15] is 35 min; with Rattus norvegicus [16], 90 min; with Rattus norvegicus [17] it was 127 min. In the assay with Mus musculus [18], the result was inactive.

Regarding `CN1CCc2cccc3c2[C@H]1Cc1ccc(O)c(O)c1-3` [APOMORPHINE], the Time came to 33 min in the assay on Rattus norvegicus [3]; 55 min in the assay with Rattus norvegicus [12]; 63 min with Rattus norvegicus [4]; 144 min in the assay with Rattus norvegicus [9]; 153 min in the assay with Rattus norvegicus [5]; 238 min in the assay on Rattus norvegicus [19]. Also, the outcome in the assay on Rattus norvegicus [8] and in the assay on Mus musculus [2] was Active. Moreover, the result in the assay with Mus musculus [1] was inactive.

On to `COc1ccc2c(c1O)-c1cccc3c1[C@@H](C2)N(C)CC3` [APOCIDEINE], for which the Time in the assay with Rattus norvegicus [15] is reported as 200 min; in the assay on Rattus norvegicus [5] it was 40 min.
